For one data set, the target named is T1, bovine trypsin (Bos taurus, UniProt P00760).
T1 sequence (P00760 24-246): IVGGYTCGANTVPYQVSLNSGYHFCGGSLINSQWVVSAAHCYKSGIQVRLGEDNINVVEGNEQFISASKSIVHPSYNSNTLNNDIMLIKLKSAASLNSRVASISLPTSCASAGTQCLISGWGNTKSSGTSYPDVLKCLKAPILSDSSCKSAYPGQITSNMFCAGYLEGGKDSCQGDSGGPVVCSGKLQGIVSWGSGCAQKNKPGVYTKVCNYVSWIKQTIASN
Put plainly: Target specificity: trypsin activity with a-factor–based peptide. The format is biochemical. To be noted: 100 µM compound; relative to DMSO control = 100%. The method, boiled down:
(§1)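 Single-dose specificity assay with a-factor–based fluorogenic peptide (50 µM) in 0.1 M KPi pH 7.6. Ste23p was used at 10 µg/mL and 30 °C; trypsin and pronase E at 0.5 µg/mL each under the 37 °C HTS conditions. Enzymes were preincubated 10 min with 100 µM compound. Triplicate rates were normalized by trypsin/pronase full digestion and given relative to DMSO control (100%).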

Another data set has as its system pronase E. Put plainly: Target specificity: pronase E activity with a-factor–based peptide. The format is biochemical. To be noted: 100 µM compound; relative to DMSO control = 100%. The method, boiled down:
as §1

The target of another data set is T2, yeast Ste24p (Saccharomyces cerevisiae, UniProt P47154).
T2 sequence (P47154 1-453): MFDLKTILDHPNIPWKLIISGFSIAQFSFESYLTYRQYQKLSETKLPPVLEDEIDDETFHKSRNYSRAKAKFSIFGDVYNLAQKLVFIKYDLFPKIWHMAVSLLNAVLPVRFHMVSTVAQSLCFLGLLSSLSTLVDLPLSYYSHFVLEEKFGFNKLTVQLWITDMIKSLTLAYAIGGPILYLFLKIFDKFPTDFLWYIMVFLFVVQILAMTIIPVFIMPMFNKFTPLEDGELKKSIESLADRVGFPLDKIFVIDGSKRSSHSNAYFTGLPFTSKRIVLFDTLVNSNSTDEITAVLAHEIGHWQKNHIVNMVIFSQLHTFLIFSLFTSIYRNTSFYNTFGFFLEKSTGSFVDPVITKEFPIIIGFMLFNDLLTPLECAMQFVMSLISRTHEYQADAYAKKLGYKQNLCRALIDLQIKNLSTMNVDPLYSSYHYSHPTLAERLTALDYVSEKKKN
The data set can be described thus: Target specificity: Ste24p activity. To be noted: 100 µM compound; relative to DMSO control = 100%. The format is biochemical. In short, it runs like this: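 Yeast-derived microsomes (250 µg/mL) enriched for Rce1p or Ste24p were preincubated 10 min with 100 µM compound. They were assayed with an internally quenched fluorogenic farnesylated K-Ras C-terminus–based peptide, read at 320/420 nm ex/em. Rates were in triplicate, normalized by trypsin/pronase complete digestion, and expressed relative to DMSO control (100%).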

Data set [1] deals with T3, rat IDE (Rattus norvegicus, UniProt P35559).
T3 sequence (P35559 1-1019): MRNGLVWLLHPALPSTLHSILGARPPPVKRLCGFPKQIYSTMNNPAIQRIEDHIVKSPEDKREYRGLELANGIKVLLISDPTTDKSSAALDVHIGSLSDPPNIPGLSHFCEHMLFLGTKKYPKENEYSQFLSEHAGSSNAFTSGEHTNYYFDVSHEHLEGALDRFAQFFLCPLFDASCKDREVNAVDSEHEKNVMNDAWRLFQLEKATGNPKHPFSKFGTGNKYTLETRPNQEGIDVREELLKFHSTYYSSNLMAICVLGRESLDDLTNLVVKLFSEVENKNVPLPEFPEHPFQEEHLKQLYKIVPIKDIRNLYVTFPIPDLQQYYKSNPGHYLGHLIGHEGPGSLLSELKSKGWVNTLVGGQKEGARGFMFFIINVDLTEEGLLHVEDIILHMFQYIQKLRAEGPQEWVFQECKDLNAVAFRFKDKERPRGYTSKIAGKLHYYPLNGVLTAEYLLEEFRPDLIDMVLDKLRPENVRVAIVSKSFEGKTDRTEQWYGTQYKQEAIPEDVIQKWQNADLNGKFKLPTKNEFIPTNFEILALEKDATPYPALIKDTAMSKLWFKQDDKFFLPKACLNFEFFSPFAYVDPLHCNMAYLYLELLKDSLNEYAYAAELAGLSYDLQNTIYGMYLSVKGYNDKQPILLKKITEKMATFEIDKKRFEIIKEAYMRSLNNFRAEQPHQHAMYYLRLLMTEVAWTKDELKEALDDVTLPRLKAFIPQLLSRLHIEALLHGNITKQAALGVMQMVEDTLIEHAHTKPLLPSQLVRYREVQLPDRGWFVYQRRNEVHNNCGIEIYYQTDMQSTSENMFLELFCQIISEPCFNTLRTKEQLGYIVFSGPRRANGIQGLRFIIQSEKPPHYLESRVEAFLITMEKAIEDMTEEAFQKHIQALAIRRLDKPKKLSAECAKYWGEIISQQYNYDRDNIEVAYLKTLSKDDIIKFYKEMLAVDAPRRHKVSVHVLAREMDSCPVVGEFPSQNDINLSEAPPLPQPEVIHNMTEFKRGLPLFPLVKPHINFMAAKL
The data set can be described thus: Dose-response of rat IDE activation. The format is biochemical. To be noted: for dose-response profile: rat IDE activation, a-factor–based substrate. In short, it runs like this:
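Rat IDE (10 µg/mL) in 0.1 M KPi pH 7.6 was preincubated 10 min at 37 °C with activator (up to 1 mM), then mixed 1:1 with a-factor–based fluorogenic substrate (50 µM final). Fluorescence (320 ex) was read over 60 min and rate taken from the 15–30 min window. Baseline was subtracted and rates normalized to trypsin/pronase E full digestion. AC50 came from best-fit curves, or [Max]50 where the curve was not sigmoidal.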

Data set [2] has as its target T3, rat IDE. Put plainly: Kinetic analysis of rat IDE in presence of activator. The format is biochemical. To be noted: compound 100 µM; 0.1 M KPi pH 7.6; DMSO control 154.8 ± 12.26.
Data set [3] deals with yeast y272 cotransformed with pWS192 and pWS496. The data set can be described thus: Yeast toxicity assay. To be noted: for yeast saturation density relative to DMSO-treated control: 100 µM compound, 44 h at 30 °C; for yeast saturation density relative to DMSO-treated culture: lower concentrations of compounds. It is filed as cell-based. The method, boiled down: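 Saturated starter culture of y272 carrying pWS192 (MFA1) and pWS496 (PGK-driven HA-tagged rat IDE) was diluted 1:2000 into SC-UW and treated with DMSO or compound (100 µM, or lower empirically chosen doses), in triplicate. Cultures were grown 44 h at 30 °C, or 72 h where needed.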

For data set [4], the target named is T3, rat IDE. The data set can be described thus: a-Factor production bioassay. To be noted: 72 h, relative to DMSO-treated control. It is filed as cell-based.

This note sets out measurements from publication PMC5901702 (Journal of biomolecular screening, 2012).

As a reminder, the Vmax is the rate approached at saturating substrate. As to `O=S(=O)(O)CCCc1cccc2ccccc12` [Compound 1], the “% Activity Trypsin” value at bovine trypsin amounted to 94.2 ± 0.3%. For the same molecule, the “% Activity Pronase” value in the data set with pronase E worked out at 100.9 ± 0.1%. Further, at yeast Ste24p, the “% Activity Ste24p” value came out at 97.2 ± 12.7%. Further, at rat IDE [1] (highest concentration tested 1 mM), the Saturation of activation result is recorded as “not achieved”. Besides, the dose-response profile result on rat IDE [1] is recorded as “classic sigmoidal dose-responses”. Also, the Vmax at rat IDE [2] came out at 194.1 ± 5.85 nmol/min/mg. Also, the “yeast saturation density relative to DMSO-treated control” value in data set [3] is above 90%.

Turning to `Cn1ncc2c(NCCc3ccccc3)nc(Cl)nc21` [Compound 2], the “% Activity Trypsin” value on bovine trypsin was found to be 115.1 ± 3.9%. In addition, the “% Activity Pronase” value in the data set on pronase E is reported as 89.2 ± 0.6%. Also, the “% Activity Ste24p” value at yeast Ste24p was 93.0 ± 6.8%. Also, the dose-response profile result on rat IDE [1] is given as “classic sigmoidal dose-responses”. Moreover, the Vmax at rat IDE [2] stood at 164.2 ± 6.4 nmol/min/mg. The “IDE-mediated a-factor production in vivo” value on rat IDE [4] (100 µM compound) is recorded as “reduced the yield of a-factor produced”.

In the case of `O=S(=O)(O)c1cc(O)c2c(O)c(N=Nc3cccc4ccccc34)c(S(=O)(=O)O)cc2c1` [Compound 3], the “% Activity Trypsin” value at bovine trypsin was determined as 99.3 ± 2.2%. Moreover, the “% Activity Pronase” value in the data set on pronase E stood at 103.8 ± 0.1%. Further, the dose-response profile result on rat IDE [1] is “inverted bell-shaped activation curve”. In addition, in data set [3], the “yeast saturation density relative to DMSO-treated control” value was above 90%. Besides, the “IDE-mediated a-factor production in vivo” value at rat IDE [4] (100 µM compound) is reported as “enhanced a-factor production in vivo”.

In the case of `Nc1nc(SCc2ccccc2Cl)cc(C(=O)O)n1` [Compound 5], the “% Activity Trypsin” value on bovine trypsin is 94.3 ± 5.4%. For the same molecule, the “% Activity Ste24p” value at yeast Ste24p was 131.4 ± 18.8%. The dose-response profile entry at rat IDE [1] was “inverted bell-shaped activation curve”. On rat IDE [2], the Vmax came out at 127.8 ± 10.41 nmol/min/mg. Also, the “yeast saturation density relative to DMSO-treated culture” value in data set [3] (44 h) is above 90%. Besides, the “IDE-mediated a-factor production in vivo” value on rat IDE [4] (12.5 µM compound) is given as “enhanced a-factor production in vivo”.

For `O=C(CCN1CC2CCC(CC2)C1)c1cccs1` [Compound 6], the “% Activity Trypsin” value on bovine trypsin was 111.5 ± 2.8%. Also, the “% Activity Pronase” value in the data set with pronase E was found to be 104.4 ± 0.0%. Besides, the “% Activity Ste24p” value at yeast Ste24p was found to be 98.6 ± 9.9%. At rat IDE [1], the dose-response profile result is on record as “classic sigmoidal dose-responses”. Further, the Vmax on rat IDE [2] was 176.3 ± 7.35 nmol/min/mg. Also, the “yeast saturation density relative to DMSO-treated control” value in data set [3] is recorded as “completely inhibited growth”. Moreover, the “yeast saturation density relative to DMSO-treated culture” value in data set [3] (44 h) is listed as above 90%. Also, the “IDE-mediated a-factor production in vivo” value on rat IDE [4] (50 µM compound) is given as “enhanced a-factor production in vivo”.

As to `O=C(O)c1ccc(Oc2nc3ccccc3s2)cc1` [Compound 7], on bovine trypsin, the “% Activity Trypsin” value came to 111.0 ± 1.2%. For the same molecule, in the data set with pronase E, the “% Activity Pronase” value stood at 104.3 ± 0.9%. In addition, the “% Activity Ste24p” value at yeast Ste24p is reported as 92.8 ± 13.1%. Besides, the dose-response profile result at rat IDE [1] was “classic sigmoidal dose-responses”. The Vmax at rat IDE [2] is listed as 194.1 ± 13.81 nmol/min/mg. Besides, the “yeast culture density relative to DMSO-treated culture” value in data set [3] (incubation extended to 72 h) is above 85%. In addition, in data set [3] (lowest concentration evaluated 12.5 µM, 44 h), the “saturated growth of treated yeast cultures” value is “did not achieve saturated growth”. Besides, the “IDE-mediated a-factor production in vivo” value on rat IDE [4] (100 µM compound) is recorded as “reduced the yield of a-factor produced”.

With `O=[N+]([O-])/C=C/c1cc2ccccc2[nH]1` [Compound 8], the “% Activity Trypsin” value at bovine trypsin came to 101.8 ± 1.8%. In addition, the “% Activity Pronase” value with pronase E stood at 93.3 ± 1.8%. Besides, the “% Activity Ste24p” value on yeast Ste24p came out at 89.2 ± 10.7%. Further, the dose-response profile result on rat IDE [1] is recorded as “inverted bell-shaped activation curve”. In addition, the Vmax on rat IDE [2] came to 185.0 ± 9.73 nmol/min/mg. In addition, in data set [3], the “yeast saturation density relative to DMSO-treated control” value was “completely inhibited growth”. Further, the “yeast saturation density relative to DMSO-treated culture” value in data set [3] (44 h) is listed as above 90%. In addition, the “IDE-mediated a-factor production in vivo” value on rat IDE [4] (25 µM compound) is “enhanced a-factor production in vivo”.
